Calls of active or inactive are those of the source. No cut-off for these calls is given here.
Columns and labels:
[1] = Toxicity in 24 hrs post fertilized zebrafish embryo assessed as malformation of spine curvature at 50 uM measured after 24 hrs by microscopic analysis; set-up: species or system Danio rerio; conditions: in vivo
In short: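 Zebrafish embryos raised in an automated housing system at 28 °C to 24 hpf, then exposed for 24 h to test agent at 50 μM in vehicle (1% DMSO in water). Digoxin and cycloheximide at 50 μM served as positive controls, with an untreated control. Morphology was then inspected and photographed by light microscopy.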

[2] = target: Sodium/potassium-transporting ATPase (Homo sapiens) (UniProt P05023+P14415+P05026+P50993+P54709+P13637+Q13733+P54710); test: Inhibition of Na+/K+ ATPase pump in human DU145 cells assessed as increase in intracellular calcium level at 50 uM measured after 5 hrs by Fura-2/AM dye based fluorescence assay; format: cell-based
In short: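 DU-145 cells at 1×10^4 per well treated 5 h (0–50 μM), DMSO/water negative control; medium removed, loaded with 5 μM fura-2 AM then 2.5 mM probenecid; intracellular Ca2+ from emission 510 nm ratio at 340/380 nm excitation; two independent experiments.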

HT-29 = test: Cytotoxicity against human HT-29 cells assessed as reduction in cell viability measured after 72 hrs by SRB assay; format: functional, cell-based; conditions: for IC50: HT-29, 72 h
HeLa = test: Cytotoxicity against human HeLa cells assessed as reduction in cell viability measured after 72 hrs by SRB assay; format: functional, cell-based
DU-145 [3] = test: Cytotoxicity against human DU145 cells assessed as reduction in cell viability measured after 72 hrs by SRB assay; format: functional, cell-based; conditions: for IC50: DU-145, 72 h
PC-3 = test: Cytotoxicity against human PC3 cells assessed as reduction in cell viability measured after 72 hrs by SRB assay; format: functional, cell-based; conditions: for IC50: PC-3, 72 h
MDA-MB-231 = test: Cytotoxicity against human MDA-MB-231 cells assessed as reduction in cell viability measured after 72 hrs by SRB assay; format: functional, cell-based; conditions: MDA-MB-231, 72 h
DU-145 [4] = test: Induction of apoptosis in human DU145 cells assessed as decrease in number of cells at 0.003 to 0.3 uM measured upto 72 hrs by microscopic analysis; format: functional, cell-based
[5] = Toxicity in 24 hrs post fertilized zebrafish embryo assessed as effect on brain development at 50 uM measured after 24 hrs by microscopic analysis; set-up: species or system Danio rerio; conditions: in vivo
In short: (§1)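 Embryos raised at 28 °C to 24 hpf, then exposed to 50 μM in 1% DMSO in water (vehicle control) for 24 h; larvae examined and photographed by light microscopy for developmental morphology.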

[6] = Toxicity in 24 hrs post fertilized zebrafish embryo assessed as effect on vasculature at 50 uM measured after 24 hrs by microscopic analysis; set-up: species or system Danio rerio; conditions: in vivo; in short: as §1
[7] = Toxicity in 24 hrs post fertilized zebrafish embryo assessed as effect on heart development at 50 uM measured after 24 hrs by microscopic analysis; set-up: species or system Danio rerio; conditions: in vivo; in short: as §1
[8] = Toxicity in 24 hrs post fertilized zebrafish embryo assessed as effect on gut development at 50 uM measured after 24 hrs by microscopic analysis; set-up: species or system Danio rerio; conditions: in vivo; in short: as §1
[9] = Toxicity in 24 hrs post fertilized zebrafish embryo assessed as effect on trunk development at 50 uM measured after 24 hrs by microscopic analysis; set-up: species or system Danio rerio; conditions: in vivo; in short: as §1
[10] = Toxicity in 24 hrs post fertilized zebrafish embryo assessed as effect on tail development at 50 uM measured after 24 hrs by microscopic analysis; set-up: species or system Danio rerio; conditions: in vivo; in short: as §1
MCF7 = test: Cytotoxicity against human MCF7 cells assessed as reduction in cell viability measured after 72 hrs by SRB assay; format: functional, cell-based
[11] = Cytotoxicity against human CCD-112CoN cells assessed as reduction in cell viability measured after 72 hrs by SRB assay; format: cell-based
[12] = Selectivity index, ratio of IC50 for human CCD-112CoN cells to IC50 for human HT-29 cells
DU-145 [13] = test: Cytotoxicity against human DU145 cells assessed as reduction in cell viability measured after 24 hrs by SRB assay; format: functional, cell-based; conditions: DU-145, 24 h
In short: (§2)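 DU-145 cells seeded at 5×10^4 cells/mL, compound 30–3×10^-4 μM for 24 or 48 h at 37 °C, 5% CO2; TCA fixation, 0.4% SRB staining, Tris-base solubilisation, absorbance 515 nm; timed IC50 by non-linear regression.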

DU-145 [14] = test: Cytotoxicity against human DU145 cells assessed as reduction in cell viability measured after 48 hrs by SRB assay; format: functional, cell-based; conditions: DU-145, 48 h; in short: as §2
DU-145 [15] = test: Cell cycle arrest in human DU145 cells assessed as decrease in G1 phase population at 0.005 to 5 uM after 24 hrs by RNase/propidium iodide staining based FACScalibur flow cytometry analysis; format: functional
In short: (§3)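 DU-145 cells in 6-cm plates treated 0.005–5 μM for 24 h; trypsinised, fixed in 70% ethanol, RNase incubation 1 h at 37 °C, propidium iodide stained; flow cytometry, excitation 488 nm, emission 617 nm; percentage of cells per phase vs control; two independent experiments.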

DU-145 [16] = test: Induction of apoptosis in human DU145 cells assessed as cell shrinkage at 0.003 to 0.3 uM measured upto 72 hrs by microscopic analysis; format: functional, cell-based
DU-145 [17] = test: Induction of apoptosis in human DU145 cells assessed as increase in apoptotic cells at 0.003 to 0.3 uM measured upto 72 hrs by microscopic analysis; format: functional, cell-based
DU-145 [18] = test: Induction of morphological changes in human DU145 cells assessed as apoptotic cell death at 0.003 to 0.3 uM measured upto 72 hrs by microscopic analysis; format: functional, cell-based
DU-145 [19] = test: Induction of apoptosis in human DU145 cells assessed as cell detachment from monolayer surface at 0.003 to 0.3 uM measured upto 72 hrs by microscopic analysis; format: functional, cell-based
DU-145 [20] = test: Cell cycle arrest in human DU145 cells assessed as increase in sub-G1 phase population at 0.005 to 5 uM after 24 hrs by RNase/propidium iodide staining based FACScalibur flow cytometry analysis; format: functional; in short: as §3
DU-145 [21] = test: Induction of mitochondrial membrane potential loss in human DU145 cells after 2 hrs by JC1 staining based fluorescence assay; format: functional, cell-based; conditions: DU-145, 2 h
DU-145 [22] = test: Decrease in NF-KappaB p50 subunit expression in human DU145 cells at 0.05 to 50 uM measured after 12 hrs by Western blot analysis; format: functional, cell-based
In short: (§4)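 DU-145 cells in DMEM treated 0.05–50 μM for 12 h, DMSO/water vehicle control; lysates quantified by BCA, 20 μg protein on 10% Bis-Tris SDS-PAGE, transferred to PVDF, blocked with 3% BSA, primary antibody overnight, secondary 1 h, chemiluminescent detection, band densitometry; three independent assays, one-way ANOVA with Dunnett's test.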

DU-145 [23] = test: Decrease in NF-KappaB p65 subunit expression in human DU145 cells at 0.05 to 50 uM measured after 12 hrs by Western blot analysis; format: functional, cell-based; in short: as §4
DU-145 [24] = test: Decrease in IKK alpha expression in human DU145 cells measured after 12 hrs by Western blot analysis; format: functional, cell-based; in short: as §4
DU-145 [25] = test: Decrease in IKKbeta expression in human DU145 cells measured after 12 hrs by Western blot analysis; format: functional, cell-based; in short: as §4
DU-145 [26] = test: Decrease in ICAM1 expression in human DU145 cells after 12 hrs by Western blot analysis; format: functional, cell-based; in short: as §4
DU-145 [27] = test: Induction of ROS generation in human DU145 cells at 0.5 to 50 uM measured after 5 hrs by DCFHDA probe based fluorescence assay; format: functional, cell-based
In short: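 DU-145 cells seeded at 5×10^4/mL, treated 0.5–50 μM, incubated at 37 °C for 5 h; DCFH-DA 10 μM added; fluorescence at excitation 485 / emission 530 nm vs DMSO control; triplicate, two independent experiments, one-way ANOVA with Dunnett's test.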

DU-145 [28] = test: Induction of apoptosis in human DU145 cells assessed as reduction in Bcl2 protein expression at 5 to 50 uM measured after 12 hrs by Western blot analysis; format: functional, cell-based; in short: as §4
DU-145 [29] = test: Induction of apoptosis in human DU145 cells assessed as increase in PARP1 protein expression at 5 to 50 uM measured after 12 hrs by Western blot analysis; format: functional, cell-based; in short: as §4
DU-145 [30] = test: Induction of apoptosis in human DU145 cells assessed assessed as caspase 3/7 activity after 5 hrs by caspase-Glo 3/7 reagent based luminescence assay; format: functional, cell-based
In short: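 DU-145 cells at 1×10^4 per well treated 0.08–8 μM for 5 h, DMSO/water vehicle; Caspase-Glo 3/7 reagent added, 2 h incubation, luminescence read; three independent assays, one-way ANOVA with Dunnett's test.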

DU-145 [31] = test: Induction of apoptosis in human DU145 cells assessed assessed as increase in caspase 3 expression at 0.05 to 50 uM after 12 hrs by Western blot analysis; format: functional, cell-based; in short: as §4
DU-145 [32] = test: Induction of apoptosis in human DU145 cells assessed assessed as increase in caspase 7 expression at 0.05 to 50 uM after 12 hrs by Western blot analysis; format: functional, cell-based; in short: as §4
Danio rerio [33] = species: Danio rerio; test: Downregulation of NF-kappaB p65 expression in zebrafish at 0.6 to 15 uM by Western blot analysis; format: functional, organism-based
In short: (§5)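 Zebrafish larvae at 72 hpf exposed for 3 h to a range of concentrations, frozen on dry ice and homogenised; BCA protein assay, 20 μg on 10% Bis-Tris SDS-PAGE, PVDF transfer, 3% BSA block, primary antibody overnight, secondary 1 h, chemiluminescent detection, densitometry.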

Danio rerio [34] = species: Danio rerio; test: Downregulation of IKKalpha expression in zebrafish at 0.6 to 15 uM by Western blot analysis; format: functional, organism-based; in short: as §5
Danio rerio [35] = species: Danio rerio; test: Effect on NF-KappaB p50 expression in zebrafish at 0.6 to 15 uM by Western blot analysis; format: functional, organism-based; in short: as §5
Danio rerio [36] = species: Danio rerio; test: Effect on IKKbeta expression in zebrafish at 0.6 to 15 uM by Western blot analysis; format: functional, organism-based; in short: as §5
Danio rerio [37] = species: Danio rerio; test: Increase in caspase 3 level in zebrafish at 0.6 to 15 uM by Western blot analysis; format: functional, organism-based; in short: as §5
Danio rerio [38] = species: Danio rerio; test: Effect on caspase 7 level in zebrafish at 0.6 to 15 uM by Western blot analysis; format: functional, organism-based; in short: as §5
[39] = Toxicity in zebrafish assessed as effect on intracellular calcium level at 50 uM measured after 5 hrs by Fura-2/AM dye based fluorescence assay; format: cell-based, Danio rerio; conditions: in vivo

C[C@H]1O[C@@H](O[C@H]2[C@@H](O)C[C@H](O[C@H]3[C@@H](O)C[C@H](O[C@H]4CC[C@@]5(C)[C@H](CC[C@@H]6[C@@H]5C[C@@H](O)[C@]5(C)[C@@H](C7=CC(=O)OC7)CC[C@]65O)C4)O[C@@H]3C)O[C@@H]2C)C[C@H](O)[C@@H]1O [DIGOXIN]
Activity [1]: Toxic
inhibition [2]: Active

CC(=O)O[C@H]1C(=O)[C@@]2(C)[C@H]([C@H](OC(=O)c3ccccc3)[C@]3(O)C[C@H](OC(=O)[C@H](O)[C@@H](NC(=O)c4ccccc4)c4ccccc4)C(C)=C1C3(C)C)[C@]1(OC(C)=O)CO[C@@H]1C[C@@H]2O [PACLITAXEL]
IC50 (HT-29): 2 nM
IC50 (HeLa): 5 nM
IC50 (DU-145 [3]): 4 nM
IC50 (PC-3): 170 nM
IC50 (MDA-MB-231): 100 nM

C[C@H]1O[C@@H](O[C@H]2CC[C@]3(C)[C@H]4CC[C@]5(C)[C@@H](C6=CC(=O)OC6)CC[C@]5(O)[C@@H]4CC[C@]3(O)C2)C[C@H](O)[C@@H]1O[C@@H]1O[C@H](CO)[C@@H](O)[C@H](O)[C@H]1O
Activity (DU-145 [4]): Active
Activity [5]: Non-Toxic
Activity [6]: Non-Toxic
Activity [7]: Non-Toxic
Activity [8]: Non-Toxic
Activity [9]: Non-Toxic
Activity [10]: Non-Toxic
Activity (HT-29): Dose-dependent effect
IC50 (HT-29): 120 nM
Activity (HeLa): Dose-dependent effect
IC50 (HeLa): 190 nM
Activity (DU-145 [3]): Dose-dependent effect
IC50 (DU-145 [3]): 80 nM
Activity (PC-3): Dose-dependent effect
IC50 (PC-3): 200 nM
Activity (MCF7): Dose-dependent effect
IC50 (MCF7; MCF7, 72 h): 100 nM
IC50 (MDA-MB-231): 200 nM
IC50 [11]: 2700 nM
Ratio IC50 [12]: 22.5
IC50 (DU-145 [13]): 11200 nM
IC50 (DU-145 [14]): 1200 nM
Activity (DU-145 [15]): Active
Activity (DU-145 [16]): Active
Activity (DU-145 [17]): Active
Activity (DU-145 [18]): Active
Activity (DU-145 [19]): Active
Activity (DU-145 [20]): Active
IC50 (DU-145 [21]): 300 nM
inhibition (DU-145 [22]): Active
inhibition (DU-145 [23]): Active
inhibition (DU-145 [24]): Dose-dependent effect
inhibition (DU-145 [25]): Dose-dependent effect
Activity (DU-145 [26]): Dose-dependent effect
Activity (DU-145 [27]): Active
Activity (DU-145 [28]): Active
Activity (DU-145 [29]): Active
Activity (DU-145 [30]): Dose-dependent effect
Activity (DU-145 [31]): Active
Activity (DU-145 [32]): Active
inhibition [2]: Active
Activity (Danio rerio [33]): Active
Activity (Danio rerio [34]): Active
Activity (Danio rerio [35]): inactive
Activity (Danio rerio [36]): inactive
Activity (Danio rerio [37]): Active
Activity (Danio rerio [38]): inactive
Activity [39]: Non-Toxic
